What was measured:
[1] = molecular target: T1, 3-oxo-5-alpha-steroid 4-dehydrogenase 1 (Homo sapiens, UniProt P18405); experiment: Inhibition of recombinant steroid 5-alpha-reductase type I expressed in CHO cells; type: cell-based
T1 sequence (P18405 whole entry): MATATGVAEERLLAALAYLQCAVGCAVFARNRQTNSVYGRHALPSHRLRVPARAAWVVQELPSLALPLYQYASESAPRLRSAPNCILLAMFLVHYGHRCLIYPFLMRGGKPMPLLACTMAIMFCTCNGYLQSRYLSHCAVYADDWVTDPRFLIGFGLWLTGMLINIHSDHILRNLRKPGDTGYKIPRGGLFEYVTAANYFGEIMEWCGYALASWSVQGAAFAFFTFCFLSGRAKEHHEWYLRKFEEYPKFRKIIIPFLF

[2] = molecular target: T1, 3-oxo-5-alpha-steroid 4-dehydrogenase 1; experiment: Inhibition of recombinant Steroid 5-alpha-reductase type I expressed in CHO cells; type: cell-based
[3] = molecular target: T2, 3-oxo-5-alpha-steroid 4-dehydrogenase 2 (Homo sapiens) (UniProt P31213); experiment: Inhibitory activity against steroid 5-alpha-reductase type 2 in human prostate homogenates at 10 uM; type: tissue-based; settings: Prostate gland
T2 sequence (whole entry): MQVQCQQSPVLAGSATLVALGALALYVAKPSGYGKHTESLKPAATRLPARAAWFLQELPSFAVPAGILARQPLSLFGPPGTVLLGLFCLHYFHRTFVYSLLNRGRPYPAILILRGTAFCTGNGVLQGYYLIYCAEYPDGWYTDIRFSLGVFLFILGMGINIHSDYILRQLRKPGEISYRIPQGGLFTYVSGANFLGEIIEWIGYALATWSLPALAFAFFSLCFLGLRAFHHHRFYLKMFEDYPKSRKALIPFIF
In short: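 Native 5αR-2 assayed in total human prostate homogenate with 50 nM testosterone, a level below the 5αR-1 Km so only type 2 is active. Percent inhibition was measured at 10 µM inhibitor.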

[4] = molecular target: T1, 3-oxo-5-alpha-steroid 4-dehydrogenase 1; experiment: Inhibitory activity against Steroid 5-alpha-reductase type I in human scalp homogenates; type: tissue-based
In short: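 Native 5αR-1 assayed in total human scalp homogenate with testosterone at micromolar level. 10 nM finasteride was included to suppress the co-active 5αR-2, and the value is reported as IC50.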

[5] = molecular target: T1, 3-oxo-5-alpha-steroid 4-dehydrogenase 1; experiment: Inhibition constant against recombinant Steroid 5-alpha-reductase type I expressed in CHO cells; type: cell-based
[6] = molecular target: T1, 3-oxo-5-alpha-steroid 4-dehydrogenase 1; experiment: Inhibitory activity against recombinant Steroid 5-alpha-reductase type I expressed in CHO cells; type: cell-based
[7] = molecular target: T3, 3-oxo-5-alpha-steroid 4-dehydrogenase 2 (Homo sapiens, UniProt P31213); experiment: Inhibitory activity against steroid 5-alpha-reductase type 2 in human prostate homogenates; type: tissue-based, Prostate gland
T3 sequence (P31213 whole entry): T2 sequence (whole entry)
In short: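 Native 5αR-2 in total human prostate homogenate, with 50 nM testosterone so that only type 2 is active (Km 0.2 µM vs 1.7 µM for type 1). Inhibition measured at 10 µM or as IC50. Finasteride and LY191704 used as selectivity controls.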

IC50 [1] [nM]	IC50 [2] [nM]	SMILES	other results
346		CC1Cc2cc(Cl)ccc2N2CCC(=O)C=C12 (configuration not stated)	
9100		C[C@H]1Cc2cc(Cl)ccc2N2C=CC(=O)CC12 (some centres not stated)	
	8.5	CC1=C2CC(C)c3cc(Cl)ccc3N2CCC1=O (configuration not stated)	
376		Cc1ccc2c(c1)CCC1=CC(=O)CCN12	
188		C[C@@H]1CC2CC(=O)C=CN2c2ccc(Cl)cc21 (some centres not stated)	
	14.3	Cc1ccc2c(c1)C(C)CC1=CC(=O)CCN12 (configuration not stated)	
	14.4	CC1CC2=CC(=O)CCN2c2ccc(Cl)cc21 (configuration not stated)	
141		CC1C(=O)C=CN2c3ccc(Cl)cc3CCC12 (configuration not stated)	
7.6		CC1=C2CCc3cc(Cl)ccc3N2CCC1=O	inhibition [3]: 20%; IC50 [4]: 41 nM; Ki [5]: 2.7 nM
459		O=C1C=CN2c3ccc(Cl)cc3CCC2C1 (configuration not stated)	
	1880	CC1Cc2cc(Cl)ccc2-n2ccc(=O)cc21 (configuration not stated)	
	204	CC1CC(=O)C=C2CCc3cc(Cl)ccc3N21 (configuration not stated)	
	15.6	CC1=C2C(C)Cc3cc(Cl)ccc3N2CCC1=O (configuration not stated)	

Continued, compound first:

SMILES	IC50 [1] [nM]	IC50 [2] [nM]	other results
C[C@@H]1C(=O)C=CN2c3ccccc3CCC12 (some centres not stated)	2700		
Cc1ccc2c(c1)CCC1CC(=O)C=CN21 (configuration not stated)	176		
Cc1c2n(ccc1=O)-c1ccccc1CC2		1400	
Cc1ccc2c(c1)CCC1C(C)C(=O)C=CN21 (configuration not stated)		312	
CC1=C2CC(C)c3cc(C)ccc3N2CCC1=O (configuration not stated)		15.8	
CC1=C2CCc3ccccc3N2CCC1=O	185		
CC1=C2CCc3cc(C)ccc3N2CCC1=O	20		inhibition [3]: 20%; IC50 [4]: 41 nM; Ki [5]: 5.8 nM
CN1C(=O)CC[C@@H]2c3ccc(Cl)cc3CC[C@H]21 [BEXLOSTERIDE]			inhibition [3]: 19%; IC50 [4]: 2.3 nM
Cc1ccc2c(c1)CCC1[C@H](C)C(=O)C=CN21 (some centres not stated)	137		
CC(C)(C)NC(=O)[C@H]1CC[C@H]2[C@@H]3CC[C@H]4NC(=O)C=C[C@]4(C)[C@H]3CC[C@]12C [FINASTERIDE]			Ki [6]: 366 nM; IC50 [7]: 2.2 nM
CC1C(=O)C=CN2c3ccccc3CCC12 (configuration not stated)		4300	

Source: ChEMBL document CHEMBL1133680, “Benzo[c]quinolizin-3-ones: a novel class of potent and selective nonsteroidal inhibitors of human steroid 5alpha-reductase 1” (J Med Chem, 2000)
